The results in this text go back to ChEMBL document CHEMBL1148285, “Pyridinium cationic lipids in gene delivery: a structure-activity correlation study” (J Med Chem, 2004).

This experiment deals with NCI-H23. Briefly: Transfection efficiency in NCI-H23 lung cancer cell line was determined. Particulars: Homo sapiens. In kind it is functional, cell-based. In a few lines: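 Cationic lipid/cholesterol 1:1 liposomes hydrated in PBS and bath-sonicated (twice 15 min, 65–68 °C; DOTAP/Chol at 37 °C). Lipoplexes with pGL3 (SV40-luciferase) at 2:1 charge ratio, 30 min at 22 °C in Optimem. NCI-H23 cells in RPMI 1640/10% FBS, 20 000 cells/well seeded 24 h before. Exposed 1 h, then medium added for 24 h. Lysate luciferase measured by luminometer, protein by BCA. Triplicate or quadruplicate, mean ± 1 SD.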

For `CCCCCCCC(=O)Oc1ccc(CC[n+]2c(C)cc(C)cc2C)cc1OC(=O)CCCCCCC`, the Activity result is “A”.
On to `CCCCCCCCCC(=O)Oc1ccc(CC[n+]2c(C)cc(C)cc2C)cc1OC(=O)CCCCCCCCC`, for which the Activity result is reported as “A”.
Regarding `CCCCCCCCCCCCCC(=O)Oc1ccc(CC[n+]2c(C)cc(C)cc2C)cc1OC(=O)CCCCCCCCCCCCC`, the Activity entry was “A”.
The same measure for `CCCCCCCCCCCC(=O)OCC(COC(=O)CCCCCCCCCCC)[n+]1c(C)cc(C)cc1C`: “A”; for `CCCCCCCCCCCCCCCC(=O)Oc1ccc(CC[n+]2c(C)cc(C)cc2C)cc1OC(=O)CCCCCCCCCCCCCCC`: “A”.
Take `CCCCCCCCCCCCCCCC(=O)OCC(COC(=O)CCCCCCCCCCCCCCC)[n+]1c(C)cc(C)cc1C`: the Activity result was “A”.
The same measure for `CCCCCCCCCCCCCCCCCC(=O)OCC(COC(=O)CCCCCCCCCCCCCCCCC)[n+]1c(C)cc(C)cc1C`: “A”; for `CCCCCCCCCCCC(=O)Oc1ccc(CC[n+]2c(C)cc(C)cc2C)cc1OC(=O)CCCCCCCCCCC`: “A”.
For the compound `CCCCCCCCCCCCCCCCCC(=O)Oc1ccc(CC[n+]2c(C)cc(C)cc2C)cc1OC(=O)CCCCCCCCCCCCCCCCC`, the Activity result is reported as “A”.
The same measure for `CCCCCCCCCCCCCC(=O)OCC(COC(=O)CCCCCCCCCCCCC)[n+]1c(C)cc(C)cc1C`: “A”.
